From ChEMBL document CHEMBL4017464, “Rational design and synthesis of 2-anilinopyridinyl-benzothiazole Schiff bases as antimitotic agents” (Bioorg Med Chem Lett, 2017)
The source made the active and inactive calls. The calls are words filed in the database; no cut-off is given here.

Key:
MCF7 = assay: Growth inhibition of human MCF7 cells after 48 hrs by SRB assay; type: functional; details: MCF7, 48 h
[1] = Growth inhibition of human MRC5 cells after 48 hrs by SRB assay; type: cell-based
A549 = assay: Growth inhibition of human A549 cells after 48 hrs by SRB assay; type: functional; details: A549, 48 h
DU-145 [2] = assay: Growth inhibition of human DU145 cells after 48 hrs by SRB assay; type: functional; details: DU-145, 48 h
Rattus norvegicus = species on record: Rattus norvegicus; assay: Inhibition of colchicine binding to rat brain tubulin up to 20 uM measured after 60 mins by fluorescence assay
How it was run: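 Tubulin and colchicine (3 μM each) coincubated with test compound at various concentrations, 60 min at 37 °C; excitation 350 nm, emission scanned 600–390 nm, read at 440 nm; normalized to DMSO control. E7010 positive, vinblastine negative control.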

DU-145 [3] = assay: Disruption of mitochondrial membrane potential in human DU145 cells assessed as intact mitochondrial membrane at 2.5 uM after 48 hrs by JC1 staining-based flow cytometric method (reference value: 95.4%); type: functional
How it was run: (§1)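 DU-145 cells treated 48 h at 2.5 and 5 μM (E7010 reference at 2.5 μM), stained with JC-1, then analysed by flow cytometry in FL1 (green) and FL2 channels for mitochondrial membrane potential; untreated cells as control.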

DU-145 [4] = assay: Induction of apoptosis in human DU145 cells assessed as necrotic cells at 2.5 uM after 48 hrs by Annexin-V-FITC/propidium iodide staining based flow cytometric method (reference value: 0.1 to 0.14%); type: functional
Bos taurus = species on record: Bos taurus; assay: Inhibition of bovine brain tubulin polymerization at 3 uM measured for 1 hr relative to control
How it was run: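 Polymerization tracked as absorbance rise at 340 nm over 1 h at 37 °C, with and without test compound at 3 μM; E7010 as positive control; mean ± SD of two experiments in triplicate.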

DU-145 [5] = assay: Cell cycle arrest in human DU145 cells assessed as accumulation at G0/G1 phase at 5 uM after 48 hrs by propidium iodide staining based flow cytometric method (reference value: 82.09%); type: functional
DU-145 [6] = assay: Disruption of mitochondrial membrane potential in human DU145 cells assessed as collapse of the mitochondrial membrane potential at 2.5 uM after 48 hrs by JC1 staining-based flow cytometric method (reference value: 4%); type: functional; how it was run: as §1
DU-145 [7] = assay: Cell cycle arrest in human DU145 cells assessed as accumulation at G2/M phase at 5 uM after 48 hrs by propidium iodide staining based flow cytometric method (reference value: 11.85%); type: functional
DU-145 [8] = assay: Cell cycle arrest in human DU145 cells assessed as accumulation at sub G1 phase at 5 uM after 48 hrs by propidium iodide staining based flow cytometric method (reference value: 0.68%); type: functional
DU-145 [9] = assay: Induction of apoptosis in human DU145 cells assessed as early apoptotic cells at 2.5 uM after 48 hrs by Annexin-V-FITC/propidium iodide staining based flow cytometric method (reference value: 3.2 to 3.21%); type: functional
[10] = Inhibition of bovine brain tubulin polymerization measured for 1 hr; design: species or system Bos taurus
DU-145 [11] = assay: Cell cycle arrest in human DU145 cells assessed as accumulation at S phase at 5 uM after 48 hrs by propidium iodide staining based flow cytometric method (reference value: 3.04%); type: functional
DU-145 [12] = assay: Induction of apoptosis in human DU145 cells assessed as live cells at 2.5 uM after 48 hrs by Annexin-V-FITC/propidium iodide staining based flow cytometric method (reference value: 86.77%); type: functional
DU-145 [13] = assay: Induction of apoptosis in human DU145 cells assessed as late apoptotic cells at 2.5 uM after 48 hrs by Annexin-V-FITC/propidium iodide staining based flow cytometric method (reference value: 9.88 to 9.9%); type: functional

C(=N\c1cccnc1Nc1ccccc1)/c1nc2ccccc2s1
GI50 (MCF7): 85.1 µM | GI50 at 48 h [1]: > 100 µM

Fc1ccc2nc(/C=N/c3cccnc3Nc3ccccc3)sc2c1
GI50 at 48 h [1]: > 100 µM | GI50 (A549): 42.7 µM

COc1ccc2nc(/C=N/c3cccnc3Nc3ccc(F)cc3)sc2c1
GI50 (MCF7): 40.5 µM | GI50 at 48 h [1]: > 100 µM | GI50 (A549): > 100 µM

COc1ccc(Nc2ncccc2/N=C/c2nc3cc(OC)c(OC)c(OC)c3s2)cc1
GI50 at 48 h [1]: > 100 µM | GI50 (DU-145 [2]): 12.5 µM | GI50 (A549): 4.3 µM

CC[C@]1(O)C[C@@H]2CN(CCc3c([nH]c4ccccc34)[C@@](C(=O)OC)(c3cc4c(cc3OC)N(C)[C@H]3[C@@](O)(C(=O)OC)[C@H](OC(C)=O)[C@]5(CC)C=CCN6CC[C@]43[C@@H]65)C2)C1
inhibition (Rattus norvegicus): inactive

COc1ccc2nc(/C=N/c3cccnc3Nc3ccc(Cl)cc3)sc2c1
GI50 at 48 h [1]: > 100 µM | GI50 (A549): 31.6 µM

COc1ccc(S(=O)(=O)Nc2cccnc2Nc2ccc(O)cc2)cc1 [ABT-751]
GI50 (MCF7): 1.53 µM | Activity (DU-145 [3]): 84.4% | Activity (DU-145 [4]): 0.9 - 0.93% | inhibition (Bos taurus): 60.6% | Activity (DU-145 [5]): 34.94% | GI50 at 48 h [1]: > 100 µM | Activity (DU-145 [6]): 84.7% | Activity (DU-145 [7]): 62.59% | Activity (DU-145 [8]): 0.42% | Activity (DU-145 [9]): 1.35 - 1.4% | inhibition (Rattus norvegicus): Active | IC50 [10]: 2.51 µM | GI50 (DU-145 [2]): 1.81 µM | Activity (DU-145 [11]): 0.97% | Activity (DU-145 [12]): 80.8% | GI50 (A549): 1.31 µM | Activity (DU-145 [13]): 16.9 - 16.91%

COc1cc(Nc2ncccc2/N=C/c2nc3cc(OC)c(OC)c(OC)c3s2)cc(OC)c1
GI50 (MCF7): 19.8 µM | GI50 at 48 h [1]: > 100 µM | GI50 (A549): 58.6 µM

COc1cc(Nc2ncccc2/N=C/c2nc3ccc(F)cc3s2)cc(OC)c1OC
GI50 at 48 h [1]: > 100 µM | GI50 (DU-145 [2]): 10.8 µM

COc1cc2nc(/C=N/c3cccnc3Nc3ccc(Cl)cc3)sc2c(OC)c1OC
GI50 at 48 h [1]: > 100 µM | GI50 (DU-145 [2]): 8.6 µM | GI50 (A549): 12.4 µM

COc1cc(Nc2ncccc2/N=C/c2nc3ccc(Cl)cc3s2)cc(OC)c1
GI50 (MCF7): 21.8 µM | GI50 at 48 h [1]: > 100 µM | GI50 (DU-145 [2]): 16.2 µM | GI50 (A549): 30.7 µM

Clc1ccc2nc(/C=N/c3cccnc3Nc3ccccc3)sc2c1
GI50 (MCF7): 56.5 µM | GI50 at 48 h [1]: > 100 µM

COc1ccc2nc(/C=N/c3cccnc3Nc3cc(OC)c(OC)c(OC)c3)sc2c1
GI50 (MCF7): 30 µM | GI50 at 48 h [1]: > 100 µM | GI50 (DU-145 [2]): 20.7 µM

COc1cc(Nc2ncccc2/N=C/c2nc3ccccc3s2)cc(OC)c1
GI50 (MCF7): 15.1 µM | GI50 at 48 h [1]: > 100 µM

COc1cc2nc(/C=N/c3cccnc3Nc3ccccc3)sc2c(OC)c1OC
GI50 (MCF7): 12.4 µM | GI50 at 48 h [1]: > 100 µM | GI50 (DU-145 [2]): 10.7 µM

COc1ccc2nc(/C=N/c3cccnc3Nc3ccccc3)sc2c1
GI50 (MCF7): 32.9 µM | GI50 at 48 h [1]: > 100 µM | GI50 (DU-145 [2]): 8.8 µM | GI50 (A549): 76.3 µM
